How the values were obtained:
Type in all cases: cell-based
[1] = target: Sodium-dependent serotonin transporter (Homo sapiens, UniProt P31645); assay: In vitro inhibition of [3H]citalopram binding to human serotonin transporter expressed in human HEK293 cells
Outline: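 Membranes from HEK-293 cells stably expressing hSERT, grown in DMEM with 10% FBS and Geneticin. 30-70 µg membrane protein incubated 2 h at room temperature with [3H]citalopram in 53 mM Tris, 126 mM NaCl, 5.3 mM KCl, pH 7.9. Competitor at 12 concentrations, 10^-13 to 10^-5 M, in triplicate. Filtration through PEI-soaked GF/B filters; Ki from competition curves, at least two separate assays.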

[2] = target: Sodium-dependent dopamine transporter (Homo sapiens, UniProt Q01959); assay: In vitro inhibition of [3H]WIN-35428 binding to human dopamine transporter expressed in canine kidney cells
Outline: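 Membranes from MDCK cells stably expressing hDAT, grown to confluency in DMEM with 10% FBS and Geneticin, harvested in PBS/0.53 mM EDTA, homogenized, pelleted at 43 000g. Membranes (30-70 µg protein) incubated 1 h at room temperature in 42 mM sodium phosphate, 320 mM sucrose, pH 7.4, with 2.0 nM [3H]WIN 35,428; competitor 10^-13 to 10^-5 M, 12 concentrations, triplicate; GF/B filtration; Ki.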

[3] = target: Sodium-dependent noradrenaline transporter (Homo sapiens, UniProt P23975); assay: In vitro inhibition of [3H]nisoxetine binding to norepinephrine transporter expressed in human kidney cells
Outline: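 HEK-293 membranes stably expressing hNET (30-70 µg protein) incubated 4 h at 4 °C with [3H]nisoxetine in 53 mM Tris, 320 mM NaCl, 5.3 mM KCl, pH 7.4. Competitor dissolved in 1:1 ethanol/5 mM HCl, 12 concentrations from 10^-13 to 10^-5 M, triplicate. Cold-buffer termination, vacuum filtration on GF/B; Ki calculated from competition curves.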

Chain of Sodium-dependent serotonin transporter (P31645 whole entry): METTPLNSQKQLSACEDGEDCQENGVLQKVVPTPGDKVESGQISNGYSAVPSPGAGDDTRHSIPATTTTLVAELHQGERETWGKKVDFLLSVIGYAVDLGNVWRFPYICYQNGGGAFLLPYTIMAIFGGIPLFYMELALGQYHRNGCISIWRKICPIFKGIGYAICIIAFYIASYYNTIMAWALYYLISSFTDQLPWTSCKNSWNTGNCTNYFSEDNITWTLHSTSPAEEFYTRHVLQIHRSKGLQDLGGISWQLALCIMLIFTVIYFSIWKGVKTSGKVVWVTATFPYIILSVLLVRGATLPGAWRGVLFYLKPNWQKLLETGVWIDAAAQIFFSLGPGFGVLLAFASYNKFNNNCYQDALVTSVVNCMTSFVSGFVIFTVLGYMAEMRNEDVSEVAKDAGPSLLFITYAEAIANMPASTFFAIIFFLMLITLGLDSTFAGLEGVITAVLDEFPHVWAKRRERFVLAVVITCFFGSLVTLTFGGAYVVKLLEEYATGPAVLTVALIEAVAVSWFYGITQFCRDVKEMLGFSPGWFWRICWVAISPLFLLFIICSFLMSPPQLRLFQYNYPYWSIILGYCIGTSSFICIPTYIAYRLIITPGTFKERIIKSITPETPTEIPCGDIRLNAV
Chain of Sodium-dependent dopamine transporter (Q01959 whole entry): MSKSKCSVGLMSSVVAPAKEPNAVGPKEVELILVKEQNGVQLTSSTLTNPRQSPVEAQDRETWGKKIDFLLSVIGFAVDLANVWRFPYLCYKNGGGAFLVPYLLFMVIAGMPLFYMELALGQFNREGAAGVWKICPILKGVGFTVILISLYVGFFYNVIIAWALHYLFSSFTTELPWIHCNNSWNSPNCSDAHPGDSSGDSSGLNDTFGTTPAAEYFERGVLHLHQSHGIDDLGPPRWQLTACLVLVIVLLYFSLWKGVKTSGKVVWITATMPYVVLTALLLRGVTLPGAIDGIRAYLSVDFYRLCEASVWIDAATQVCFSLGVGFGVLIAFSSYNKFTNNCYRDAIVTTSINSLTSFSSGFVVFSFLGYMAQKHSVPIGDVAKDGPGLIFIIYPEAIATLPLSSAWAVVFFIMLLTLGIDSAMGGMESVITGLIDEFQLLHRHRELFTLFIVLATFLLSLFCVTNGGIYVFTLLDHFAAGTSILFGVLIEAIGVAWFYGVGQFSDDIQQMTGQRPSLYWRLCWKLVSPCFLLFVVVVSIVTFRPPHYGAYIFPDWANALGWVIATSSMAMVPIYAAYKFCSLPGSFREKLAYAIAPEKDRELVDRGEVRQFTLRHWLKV
Chain of Sodium-dependent noradrenaline transporter (P23975 whole entry): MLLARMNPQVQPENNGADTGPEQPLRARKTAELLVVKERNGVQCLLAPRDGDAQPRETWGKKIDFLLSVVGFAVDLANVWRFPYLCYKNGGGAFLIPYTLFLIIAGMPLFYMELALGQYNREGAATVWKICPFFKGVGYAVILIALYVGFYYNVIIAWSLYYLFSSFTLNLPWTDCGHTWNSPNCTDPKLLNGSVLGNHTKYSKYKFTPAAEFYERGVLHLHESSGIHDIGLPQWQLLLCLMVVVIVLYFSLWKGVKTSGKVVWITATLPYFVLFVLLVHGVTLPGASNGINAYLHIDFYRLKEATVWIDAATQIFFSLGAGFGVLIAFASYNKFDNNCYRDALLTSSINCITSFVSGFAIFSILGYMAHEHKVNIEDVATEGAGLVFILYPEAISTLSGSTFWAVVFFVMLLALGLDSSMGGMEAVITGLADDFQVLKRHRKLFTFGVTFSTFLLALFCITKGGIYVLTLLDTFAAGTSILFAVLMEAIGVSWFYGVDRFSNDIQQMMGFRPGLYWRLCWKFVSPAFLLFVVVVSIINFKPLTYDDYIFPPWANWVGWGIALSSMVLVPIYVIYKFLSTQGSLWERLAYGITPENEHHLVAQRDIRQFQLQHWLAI

| Ki [1] | Ki [2] | Ki [3] | SMILES |
| --- | --- | --- | --- |
| 50.6 nM | > 1000 nM | 194 nM | CN(C)Cc1ccccc1Sc1ccc(CCO)cc1N |
| 8.5 nM | > 5000 nM | > 5000 nM | CN(C)Cc1ccccc1Sc1ccc(CCF)cc1N |
| 0.49 nM | > 2000 nM | 370 nM | CCc1ccc(Sc2ccccc2CN(C)C)c(N)c1 |
| 0.57 nM | > 1000 nM | 303 nM | CN(C)Cc1ccccc1Sc1ccc(CO)cc1N |
| 0.25 nM | 532 nM | 61 nM | Cc1ccc(Sc2ccccc2CN(C)C)c(N)c1 |
| 0.013 nM | – | – | CN(C)Cc1ccccc1Sc1ccc(I)cc1N |
| 8.55 nM | > 5000 nM | 219 nM | CN(C)Cc1ccccc1Sc1ccc(CCCF)cc1N |
| 92.3 nM | > 5000 nM | 108 nM | CN(C)Cc1ccccc1Sc1ccc(CCCO)cc1N |

Further lines, the compound ahead of its results:

| SMILES | Ki [1] | Ki [2] | Ki [3] |
| --- | --- | --- | --- |
| CCc1ccc(Sc2ccccc2CNC)c(N)c1 | 2.04 nM | > 1000 nM | 445 nM |
| CN(C)Cc1ccccc1Sc1ccccc1N | 1.59 nM | 279 nM | 4.95 nM |
| C=Cc1ccc(Sc2ccccc2CN(C)C)c(N)c1 | 1.12 nM | 962 nM | 269 nM |
| CNC(=O)c1ccccc1Sc1ccc(C)cc1[N+](=O)[O-] | 1.94 nM | 698 nM | 191 nM |
| CNC(=O)c1ccccc1Sc1ccccc1[N+](=O)[O-] | 83.4 nM | 969 nM | 37.5 nM |
| CNCc1ccccc1Sc1ccc(CO)cc1N | 15.1 nM | > 1000 nM | 484 nM |

Source: ChEMBL document CHEMBL1140286, “Synthesis, in vitro characterization, and radiolabeling of N,N-dimethyl-2-(2'-amino-4'-substituted-phenylthio)benzylamines: potential candidates as selective serotonin transporter radioligands” (J Med Chem, 2005)
